Assay results as given in ChEMBL document CHEMBL1126319, “Synthesis, antiproliferative, and antiviral activity of certain 4-aminopyrrolo[2,3-d]pyridazine nucleosides: an entry into a novel series of adenosine analogues” (J Med Chem, 1992).

What was measured:
Homo sapiens [1] = species: Homo sapiens; test: In vitro antiproliferative effect against growth rate of H. Ep.2 cells at 100 uM concentration; type: functional
Summary of the method: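 H.Ep.2 cells receive compound at 100 μM. Growth is read by crystal violet A560-570 at days 0, 2 and 5 and expressed as growth rate, the slope of semilog cell number versus time as a percent of control.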

[2] = Cytotoxicity of compound was determined visually in human diploid fibroblasts (HFF).
Summary of the method: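 HFF cells are grown in MEM(E) with 10% FBS. Drug-induced cytopathology in uninfected cells of the HCMV plaque assay is scored 0 to 4+ at 35- and 60-fold magnification on the day of plaque staining. IC50 comes from regression against log concentration.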

Human betaherpesvirus 5 [3] = test: Concentration required to decrease the growth rate to 50% of control was evaluated against HCMV by using plaque reduction assay.; type: functional, organism-based
Summary of the method: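 HFF monolayers infected with about 50 PFU of HCMV Towne strain (plaque-purified P0 isolate) in a 0.2 mL inoculum. Compounds are dissolved in the overlay medium and plaques are counted. Percent inhibition is regressed linearly against log concentration to give the IC50. Acyclovir or ganciclovir serves as positive control. Values are averages of two to seven experiments.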

L1210 [4] = test: In vitro antiproliferative effect against growth rate of L1210 cells at 100 uM concentration; type: functional, Mus musculus
Summary of the method: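 L1210 cells are held in static suspension in Fischer's medium with compound at 100 μM. Cell counts are taken at 0, 48 and 96 h. Growth rate is the semilog slope versus time as a percent of control.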

Human alphaherpesvirus 1 = test: Concentration required to decrease the growth rate to 50% of control was evaluated against HSV-1 by using enzyme immunoassay.
L1210 [5] = test: Concentration required to decrease the growth rate to 50% of control was evaluated by determining their ability to inhibit growth of L1210 cells in vitro.; type: functional, cell-based; details: Mus musculus
Summary of the method: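 L1210 cells are grown in static suspension in Fischer's medium. Cell number is counted at 0, 48 and 96 h across a range of compound concentrations. Growth rate is the semilog slope as a percent of control; the 48–96 h rate is used if growth slowed. IC50 is the concentration giving 50% of control growth rate.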

Human betaherpesvirus 5 [6] = test: Concentration required to decrease the growth rate to 50% of control was evaluated against HCMV by using yield reduction assay.; type: functional
KB = test: Cytotoxicity of compound was determined by assaying cell growth in human neoplastic cell line(KB).; type: functional, cell-based
Summary of the method: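 KB cells (human epidermoid oral carcinoma) are grown in MEM(H) with 5% FBS. Growth is measured spectrophotometrically by crystal violet staining two days after drug treatment. IC50 comes from linear regression of percent inhibition against log concentration.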

Homo sapiens [7] = species: Homo sapiens; test: Concentration required to decrease the growth rate to 50% of control was evaluated by determining their ability to inhibit growth of H.Ep.2 cells in vitro.; type: functional, cell-based; details: HEp-2
Summary of the method: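 H.Ep.2 cells are grown in MEM (Earle's salts) with 15% bovine calf serum under 5% CO2, and 2000 cells/well are plated in MEM with 5% serum. Compounds are added 1 day later. Growth is read by crystal violet staining (A560-570) at days 0, 2 and 5 after addition. Growth rate is Td(control)/Td(treated), and IC50 is the concentration halving growth rate.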

Row | SMILES | Control (Homo sapiens [1]) | IC50 [2] | IC50 (Human betaherpesvirus 5 [3]) | Control (L1210 [4]) | IC50 (Human alphaherpesvirus 1) | IC50 (L1210 [5]) | Of control (Homo sapiens [1]) | IC90 (Human betaherpesvirus 5 [6]) | IC50 (KB) | IC50 (Homo sapiens [7])
1 | Nc1nncc2c1ccn2C1O[C@H](CO)[C@@H](O)[C@H]1O (stereo partly drawn) | 93% | > 100 µM | > 100 µM | 100% | > 100 µM |  |  |  |  | 
2 | Nc1nncc2c1ccn2C1O[C@H](CO)[C@@H](O)[C@@H]1O (stereo partly drawn) |  | > 100 µM | > 100 µM | 88% | > 100 µM | > 100 µM |  |  |  | 
3 | Nc1nncc2c1c(Br)cn2C1O[C@H](CO)[C@@H](O)[C@H]1O (stereo partly drawn) |  | 100 µM | 90 µM | 9% | 30 µM | 24 µM | 6% | 2.2 µM | 12 µM | 5.2 µM
4 | Nc1ncnc2c1c(Br)cn2[C@@H]1O[C@H](CO)[C@@H](O)[C@H]1O |  | 1.2 µM | 0.6 µM | 9% | 4 µM |  |  | 3.5 µM | 3 µM | 
5 | Nc1nc2c(ncn2COCCO)c(=O)[nH]1 [ACYCLOVIR] |  | > 100 µM |  |  | 3.4 µM |  |  | 90 µM | > 100 µM | 
6 | Nc1nc2c(ncn2COC(CO)CO)c(=O)[nH]1 [GANCICLOVIR] |  | > 100 µM | 8.4 µM |  |  |  |  | 1.8 µM | > 100 µM | 
7 | Nc1ncnc2c1ccn2[C@@H]1O[C@H](CO)[C@@H](O)[C@H]1O [TUBERCIDIN] |  | 0.4 µM |  | 0% |  |  | 0% |  | 1 µM | 0.06 µM
